Experiments:
[1] = system: Mus musculus; experiment: Induction of IFN-alpha production in C57BL/6 mouse liver assessed as time for peak induction of IFN-alpha at 1 mg/kg, po administered as single dose by ELISA; assay type: functional
Procedure, shortened: (§1)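 Healthy C57BL/6 mice given a single oral dose (1 or 5 mg/kg). Mouse IFN-α measured by ELISA in plasma and liver homogenates over time. Peak level (Fmax) and time of peak recorded. Three mice per time point, reported as geometric mean.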

[2] = AUClast in C57BL/6 mouse liver at 1 mg/kg, po administered as single dose; assay type: ADME, organism-based; parameters: dose 1 mg/kg, time 0 - last, route oral
Procedure, shortened: (§2)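 Healthy C57BL/6 mice given a single oral dose (1 or 5 mg/kg). Plasma and liver drug levels measured over time to give Tmax, Cmax and AUC0-last. Three mice per time point, reported as geometric mean.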

[3] = Cmax in C57BL/6 mouse plasma at 1 mg/kg, po administered as single dose; assay type: ADME, organism-based; parameters: dose 1 mg/kg, route oral; procedure, shortened: as §2
[4] = system: Mus musculus; experiment: Induction of IFN-alpha production in C57BL/6 mouse plasma assessed as peak IFN-alpha level at 1 mg/kg, po administered as single dose by ELISA; assay type: functional; procedure, shortened: as §1
[5] = Tmax in C57BL/6 mouse at 5 mg/kg, po administered as single dose; assay type: ADME, organism-based; details: in vivo; procedure, shortened: as §2
[6] = Cmax in C57BL/6 mouse plasma at 5 mg/kg, po administered as single dose; assay type: ADME, organism-based; parameters: dose 5 mg/kg, route oral; procedure, shortened: as §2
[7] = system: Mus musculus; experiment: Induction of IFN-alpha production in C57BL/6 mouse plasma assessed as peak IFN-alpha level at 5 mg/kg, po administered as single dose by ELISA; assay type: functional; procedure, shortened: as §1
[8] = system: Mus musculus; experiment: Induction of IFN-alpha production in C57BL/6 mouse plasma assessed as time for peak induction of IFN-alpha at 5 mg/kg, po administered as single dose by ELISA; assay type: functional; procedure, shortened: as §1
[9] = system: Mus musculus; experiment: Induction of IFN-alpha production in C57BL/6 mouse liver assessed as peak IFN-alpha level at 5 mg/kg, po administered as single dose by ELISA; assay type: functional; procedure, shortened: as §1
[10] = Cmax in C57BL/6 mouse liver at 5 mg/kg, po administered as single dose; assay type: ADME, organism-based; parameters: dose 5 mg/kg, route oral; details: in vivo; procedure, shortened: as §2

**Q.** Which results are given for CCCCNc1nc(N)nc2ccccc12?
**A.** Time [1]: 1 h; AUC(0-t) [2]: 0.133 µg·h/mL; Cmax [3]: 0.003 µg/mL; Fmax [4]: 315 pg/mL

**Q.** With CCCCNc1nc(N)nc2cccc(C(=O)N[C@@H](C)c3ccccc3)c12 as the compound, how does the Tmax [5] read?
**A.** Its Tmax is 1 h.

**Q.** What about the Cmax [6] of the same compound?
**A.** Its Cmax is 0.142 µg/mL.

**Q.** And the Fmax [7]?
**A.** The Fmax was 2800 pg/mL.

**Q.** What about the Time [8] of the same compound?
**A.** Its Time is 4 h.

**Q.** And the Fmax [9]?
**A.** Its Fmax is 325 pg/mg.

**Q.** What about the Cmax [10] of the same compound?
**A.** Its Cmax is 3230 ng/g.

From ChEMBL document CHEMBL4184225, “Discovery of selective 2,4-diaminoquinazoline toll-like receptor 7 (TLR 7) agonists” (Bioorg Med Chem Lett, 2018)
